UBC13 inh = blocks human UBC13 polyubiquitin chain formation | P61088 | AID 485273 | TR-FRET | 330,000 compounds, 0.47% hits | inhibition, % at 20 µM; in the data active = inhibition above about 45%, passing the limit was not always enough
Target sequence (P61088 whole entry, looked up): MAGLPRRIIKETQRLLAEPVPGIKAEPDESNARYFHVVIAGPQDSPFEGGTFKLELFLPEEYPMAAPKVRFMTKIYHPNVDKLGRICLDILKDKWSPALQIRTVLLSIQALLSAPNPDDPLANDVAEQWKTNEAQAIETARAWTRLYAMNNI
MEKK2wt PB1 HTS = raises or lowers MEK5 binding to wildtype human MEKK2 PB1 domain. Q9Y2U5. bead flow cytometry, Alexa488-MEK5 binding to MEKK2 WT; actives lie on both sides. binding response (% of control), % at 10 µM. 290,000 compounds, 1.1% hits; in the data active = binding response below about 67% or above about 130%
Apaf1 inhib = inhibitors of human Apaf-1 apoptosome | O14727 | reconstituted apoptosome caspase-3 activity, DEVD-Rh110 fluorescence | inhibition, % at 20 µM | 330,000 compounds, 0.71% hits | AID 489030; active = inhibition of at least 40% at 20 µM;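 note: plate controls were DMSO wells for no effect and DEVD-CHO caspase inhibitor wells for full effect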
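Material: biochemical Apaf-1 apoptosome reconstitution. Medium: Hepes buffer, pH 7.5. Also added: cytochrome c activation, bis-DEVD rhodamine 110 substrate. Timing: 30 min compound preincubation, 50 min activation, room temperature. Measured by: rhodamine 110 fluorescence at Ex 480/Em 540 nm.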
MEKK3 PB1 HTS = MEKK3-MEK5 PB1 interaction, increase or decrease; Q99759; bead-based flow cytometry, Alexa488-MEK5 binding to MEKK3; actives lie on both sides; 0 = blocked by unlabeled MEK5, 100 = vehicle; binding response (% of control), % at 10 µM; 290,000 compounds, 1.4% hits; AID 1529;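 active = binding response more than 3 SD above or below the average of its plate-row segment, actives on both sides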;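 note: Alexa488 bead fluorescence after subtracting the streptavidin-only scavenger bead signal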
MEKK2mut PB1 HTS = signal of MEK5 binding to mutant human MEKK2 PB1 domain; percent response, % at 10 µM; bead flow cytometry, Alexa488-MEK5 binding to MEKK2 mutant; AID 1530; 290,000 compounds, 0.35% hits; in the data active = percent response above about 24%, passing the limit was not always enough
MEKK2wt confirm = raises or lowers MEK5 binding to wildtype human MEKK2, retest; shares compounds with MEKK3 PB1 HTS; bead flow cytometry, Alexa488-MEK5 binding to MEKK2 WT; actives lie on both sides; binding response (% of control), % at 10 µM; 5,900 compounds, 2.4% hits; AID 1892; in the data active = binding response below about 16% or above about 210%; inactive = in between
MEKK2mut confirm = signal of MEK5 binding to mutant human MEKK2, retest | 5,900 compounds, 2% hits | shares compounds with MEKK3 PB1 HTS | percent response, % at 10 µM | bead flow cytometry, Alexa488-MEK5 binding to MEKK2 mutant; in the data active = percent response mostly above about 71%, no sharp cut-off; inactive = mostly below about 38%;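 note: higher means compound restores mutant binding toward wildtype level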
MEKK3-MEK5 inh = MEKK3-MEK5 PB1 inhibition, single concentration confirmation; shares compounds with MEKK3 PB1 HTS; bead flow cytometry, Alexa488-MEK5 binding to MEKK3; stronger effect = lower value; binding response (% of control), % at 10 µM; 5,900 compounds, 1.8% hits;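 active = binding response below 72% of control, or above a set upper limit, though filed actives all read lower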;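 note: 100% = DMSO only wells and 0% = binding blocked by excess unlabeled MEK5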
* hit, by the source's call; x = not tested or not shown; [ ] = dose if it differs, or a comment. Shown are actives, neighbours in structure and some others; about 2.9% of the full set was active somewhere.

SMILES	UBC13 inh	MEKK2wt PB1 HTS	Apaf1 inhib	MEKK3 PB1 HTS	MEKK2mut PB1 HTS	MEKK2wt confirm	MEKK2mut confirm	MEKK3-MEK5 inh
O=C(Cn1cnc2ccccc2c1=O)N1CCN(c2ccccc2)CC1	6	104	-4	122*	6	102	1	103
CCOCCCNC(=O)c1cc2c(s1)-c1ccccc1SC2	9	101	6	101	-1	x	x	x
O=C(O)CCCC(=O)N1N=C(c2c(-c3ccccc3)c3cc(Cl)ccc3[nH]c2=O)CC1c1cccs1 (stereo not given)	x	103	x	98	1	x	x	x
CC(=O)N1CCN(c2ccc(Nc3ncnc4c3oc3ccccc34)cc2)CC1	-11	89	11	81*[inhibitor]	-12	106	8	101
N#Cc1c(-c2ccccc2F)cc(-c2cccnc2)nc1N	18	100	7	100	-1	x	x	x
O=C(Nc1ccnn1C1CCN(C/C=C/c2ccccc2)CC1)c1cccc(F)c1	5	140*	4	107	16	122	11	107
CCOC(=O)/C(C#N)=C\c1c(OCC)n(CC)c2ccccc12	7	109	8	134*	1	104	1	106
O=C(/C=C/c1ccc(O)cc1)c1ccccc1	-12	85	3	85	-13	x	x	x
Cc1cc(SCc2ccccc2)nc(=O)[nH]1	-8	2.0*[inhibitor]	4	2.0*[inhibitor]	-17	94	-1	91
Nc1ccc(Sc2nnnn2-c2ccccc2)c(Cl)c1	4	-3.0*[inhibitor]	-13	1.0*[inhibitor]	-26	100	-2	102
Fc1ccc(-c2nn(-c3ccccc3)cc2CNCc2ccccc2)cc1	26	160*	20	98	19	150	19	104
CC(C)=C(C#N)c1nc2ccccc2s1	6	102	-9	100	2	x	x	x
COCCn1c(CN2CCN(C)CC2)nc2c1c(=O)n(C)c(=O)n2C	x	117	x	116	13	x	x	x
O=C(Nc1cccc(Cl)c1)c1cccc(Oc2ccc([N+](=O)[O-])cc2Cl)c1	-8	17*[inhibitor]	4	103	9	131	12	107
O=C(NC(=S)N1CCN(Cc2ccc3c(c2)OCO3)CC1)c1ccc(Cl)cc1	1	121	14	104	55*	106	4	105
CCOC(=O)N1CCC(N(CCN(C)C)C(=S)Nc2ccccc2C)CC1	9	108	5	130*	1	108	12	106
CC(C)[C@H](NC(N)=O)C(=O)Nc1cccc([N+](=O)[O-])c1	7	132	1	143*	7	108	2	106
NC1=NC[C@H](Cc2ccc(O)cc2)N1CCCCC1CCCCC1	73*	184*[inhibitor]	53*	112	20	127	40	106
CC[C@]1(c2cccc(C)c2)C(=O)N(C(=O)OC)N1C(=O)OC	-6	66*	8	105	59*	98	2	102
COc1ccc(Nc2nnc(SCC3CCCO3)s2)cc1 (stereo not given)	-15	102	3	103	-2	x	x	x
O=C(CN1CCCC1)Nc1ccc(Oc2ccc(NC(=O)CN3CCCC3)cc2)cc1	1	1.0*[inhibitor]	7	1.0*[inhibitor]	-21	128	21	106
COc1ccc(N2CCN(CCCNC(=O)C(=O)c3c[nH]c4ccccc34)CC2)cc1	30	133	4	103	15	x	x	x
CCCCc1nnc(NC(=O)CSc2nc(O)c(Cc3ccccc3)c(=O)[nH]2)s1	3	107	-1	108	1	x	x	x
O=C(c1cc(F)c(F)c(F)c1F)N1CCN(Cc2ccc3c(c2)OCO3)CC1	-6	102	-1	101	4	x	x	x
O=C(COC(=O)/C=C/c1cc(Br)ccc1F)NC1CC1	2	x	-5	x	x	x	x	x
SMILES	UBC13 inh	MEKK2wt PB1 HTS	Apaf1 inhib	MEKK3 PB1 HTS	MEKK2mut PB1 HTS	MEKK2wt confirm	MEKK2mut confirm	MEKK3-MEK5 inh
Cc1cc(C)cc(OCC(=O)Nc2ccc(F)cc2)c1	-1	101	1	100	-1	x	x	x
CC1CCCCN1c1nc2nonc2nc1N1CCCCC1C (stereo not given)	2	97	9	126*	6	98	-2	99
CC(=O)N1CCN(c2cc(N3CCCC3)c(F)cc2[N+](=O)[O-])CC1	-110	105	6	106	1	x	x	x
Cc1c(Cl)cnc(NC(=O)COC(=O)Cc2coc3ccc4ccccc4c23)c1Cl	6	102	16	131*	0	80	-14	84
Cc1ccc(C)c2[nH]c(=O)c(CN(Cc3cccs3)C(=S)NCc3ccco3)cc12	-6	115	30	137*	1	109	9	103
COCCNC(=S)NC1CC2CCCC(C1)N2Cc1cccs1 (stereo not given)	-3	86	-3	82*[inhibitor]	-10	99	-2	97
CC1C(C)C(O)(c2ccccc2)CCN1C (stereo not given)	6	100	-4	130*	9	117	14	97
O=C(N=C1c2ccccc2CN1c1ccc(F)c(F)c1)c1cccnc1	0	101	-10	107	-1	x	x	x
COC(=O)c1ccc(NC(=O)c2ccccc2-c2ccccc2C(=O)O)cc1	11	102	-9	102	0	x	x	x
Cc1ccc2c(c1)c1c(n2CC(O)CN2CCC(C)CC2)CCCC1 (stereo not given)	14	125	-22	102	21	x	x	x
O=C(COc1ccccc1[N+](=O)[O-])N/N=C/c1ccc(OC(=O)c2ccco2)cc1	-4	103	3	139*	0	96	-6	102
COc1cccc(N2CC(C(=O)Nc3nnc(SCC(=O)c4ccccc4)s3)CC2=O)c1 (stereo not given)	-2	110	-2	98	6	x	x	x
CNS(=O)(=O)c1ccc(NCC2COc3ccccc3O2)c([N+](=O)[O-])c1 (stereo not given)	-6	103	9	133*	-1	102	0	101
COc1cc(C2CC(=O)Oc3c(C(CCN4CCCC(C)C4)c4ccc(N(C)C)cc4)c(OC)cc(OC)c32)cc(OC)c1OC (stereo not given)	29	154*	15	124	5	119	13	105
COc1ccccc1NC(=O)Cn1nnc(-c2ccccc2NS(=O)(=O)c2ccccc2)n1	12	106	-5	105	-1	x	x	x
